# Screens (PubChem)
# Compounds with a hit are over-represented: about 4.7% of the library has one in this group of screens.
# Mdm2 MdmX PPI: disrupts the human Mdm2-MdmX interaction | hit rate 3% among 330,000 | SaOS-2 split-luciferase Mdm2/MdmX complementation, luminescence | inhibition, % at 8 µM | O15151+Q00987 | AID 485346;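 active = inhibition of at least 50% at 8 µM in the primary screen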
# Target sequence (O15151 whole entry, looked up): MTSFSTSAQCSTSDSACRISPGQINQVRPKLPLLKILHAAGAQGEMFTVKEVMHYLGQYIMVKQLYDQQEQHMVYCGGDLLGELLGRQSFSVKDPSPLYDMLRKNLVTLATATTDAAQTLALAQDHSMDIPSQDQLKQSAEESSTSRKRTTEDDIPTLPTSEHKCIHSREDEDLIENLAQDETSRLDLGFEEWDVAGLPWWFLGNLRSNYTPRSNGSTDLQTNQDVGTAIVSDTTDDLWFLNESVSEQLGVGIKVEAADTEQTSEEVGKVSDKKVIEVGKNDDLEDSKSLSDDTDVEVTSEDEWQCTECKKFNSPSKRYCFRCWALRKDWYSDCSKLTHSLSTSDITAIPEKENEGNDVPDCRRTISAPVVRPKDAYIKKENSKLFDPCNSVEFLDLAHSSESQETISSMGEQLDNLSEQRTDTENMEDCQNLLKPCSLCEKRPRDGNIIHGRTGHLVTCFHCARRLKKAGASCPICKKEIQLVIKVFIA
# Target sequence (Q00987 whole entry, looked up): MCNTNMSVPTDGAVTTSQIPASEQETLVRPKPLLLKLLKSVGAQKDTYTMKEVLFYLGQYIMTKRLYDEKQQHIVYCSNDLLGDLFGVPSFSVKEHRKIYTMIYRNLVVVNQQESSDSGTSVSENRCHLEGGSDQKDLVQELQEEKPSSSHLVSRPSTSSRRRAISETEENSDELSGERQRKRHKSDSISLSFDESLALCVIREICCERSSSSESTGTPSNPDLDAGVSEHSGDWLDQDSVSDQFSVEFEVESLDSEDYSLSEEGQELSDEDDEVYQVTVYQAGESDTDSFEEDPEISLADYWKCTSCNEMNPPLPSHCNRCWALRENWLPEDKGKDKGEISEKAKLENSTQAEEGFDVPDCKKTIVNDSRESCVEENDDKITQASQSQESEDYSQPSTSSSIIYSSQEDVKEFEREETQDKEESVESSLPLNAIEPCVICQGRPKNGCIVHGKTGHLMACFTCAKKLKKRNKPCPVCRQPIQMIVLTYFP
# 697 NFkB inh: lowers PMA/ionomycin-induced NF-kB signal in 697 B cells; 697 B-cell NF-kB luciferase reporter, 16 h; inhibition, % at 4 µM; AID 435022; hit rate 0.33% among 330,000; in the data active = inhibition above about 35%
# Jurkat NFkB inh: lowers PMA/ionomycin-induced NF-kB signal in Jurkat cells; PMA/ionomycin-induced NF-kB luciferase reporter, luminescence; inhibition, % at 4 µM; hit rate 0.53% among 330,000; in the data active = inhibition above about 50%
# aSyn UTR inh: 5' untranslated region of α-synuclein, MLPCN primary screen. inhibition, % (tested at 7.5 µM). alpha-synuclein 5'UTR reporter, inhibitor activity. hit rate 0.82% among 300,000; in the data active = inhibition above about 60%;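 note: H4 neuroglioblastoma cells stably carrying SNCA 5'UTR luciferase fusion; 0% = DMSO wells and 100% = positive control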
# IMP-1 inhibitor: inhibitors of Pseudomonas aeruginosa IMP-1 metallo-beta-lactamase; AID 1556; purified IMP-1, nitrocefin hydrolysis, epi-absorbance fluorescence; hit rate 0.45% among 290,000; inhibition, % at 5.6 µM;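 active = inhibition above the mean plus 3 SD of all compounds in the same screening run, cut at about 4.5% in these data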;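 note: 0% = IMP-1 with DMSO and 100% = DMSO wells lacking enzyme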
#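 System: purified IMP-1; amount: IMP-1 0.2 nM before substrate addition; compound: single dose, 5.6 µM; times: 25 °C, 15 min preincubation, 25 min reaction; signal: Epi-absorbance via hydrolysed-nitrocefin quenching of white-plate fluorescence, 480/530 nm, EDTA stop; benchmarks: DMSO with and without IMP-1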
# VIM-2 inhibitor: blocks Pseudomonas aeruginosa VIM-2 metallo-beta-lactamase; inhibition, % at 5.6 µM; hit rate 0.89% among 290,000; purified VIM-2, nitrocefin hydrolysis, epi-absorbance fluorescence;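 active = inhibition above the mean of all tested compounds plus 3 SD, cutoff set per screening run, cut at about 7.5% in these data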;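 note: red hydrolysis product quenches plate fluorescence so inhibitors raise well fluorescence; 0% = enzyme with DMSO and 100% = DMSO without enzyme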
# Starred values were filed as active, the others as inactive; ? = inconclusive; . = not tested or not shown.
SMILES,Mdm2 MdmX PPI,697 NFkB inh,Jurkat NFkB inh,aSyn UTR inh,IMP-1 inhibitor,VIM-2 inhibitor
Cc1ccc(S(=O)(=O)Nc2ccc3c(c2)OCCO3)c(C)c1NS(C)(=O)=O,33,-2,-5,-24,-2,-1
O=C(Nc1ccc([N+](=O)[O-])cc1)c1ccc(Cn2cc([N+](=O)[O-])cn2)cc1,22,23,17,79*,-3,-3
CC12CCC(=O)N1C(C(=O)NNC(=O)COc1cccc(C(F)(F)F)c1)CS2 (stereo unspecified),0,9,21,21,.,.
COC(=O)c1c(NC(=O)CC2Nc3cc(C)c(C)cc3NC2=O)sc(C)c1C (stereo unspecified),9,-13,-17,-9,4.6*,-1
c1ccc2c(c1)CC(N1CCCCC1)c1ccccc1S2 (stereo unspecified),23,-52,-25,90*,.,.
O=C(NCC(O)c1ccccc1)c1cccs1 (stereo unspecified),1,-58,-51,-136,-4,-3
CC(=O)NC(Cc1cccc(F)c1)C(=O)NC1CCN(c2nnnn2-c2ccccc2)CC1 (stereo unspecified),-12,15,4,-7,-1,-3
Cc1ccc(CNS(=O)(=O)c2ccc3c(c2)CCN3C(=O)CCCC(=O)O)cc1,29,5,1,-2,-3,-3
CC(=O)Nc1cccc(Oc2ncccc2[N+](=O)[O-])c1,-13,0,-11,-7,-1,-3
CN1C(=O)N(C)c2ccc(Br)c3cccc1c23,33,-3,-12,25,1,11*
Cc1cc(C)n2cc(CSc3nc4ccccc4s3)nc2n1,-59,-78,-40,-107,-1,10*
COc1ccc(CN/C(C)=C(/C#N)C(N)=O)cc1OC,3,0,5,27,-3,-2
Clc1cccc(-c2ccc(CNCc3ccccn3)o2)c1,4,-14,-13,-16,-6,11*
COc1cc(C(=O)N/N=C(\c2ccccc2)c2ccccn2)cc(OC)c1OC,46,-33,18,81*,-5,-3
COc1ccc(Cl)cc1NC(=S)NCCSc1ccc(C)cc1,14,19,5,3,1,0
COc1ccc(CC(=O)NC2CCN(CC(=O)Nc3ccc4c(c3)OCCO4)CC2)cc1OC,28,2,4,12,12*,-4
CCOC(=O)[C@@H]1[C@H]2COc3cc(OC)ccc3[C@H]2N2C(=O)N(c3cccc(F)c3)C(=O)[C@]12C,9,-5,-6,.,.,.
COC(=O)c1ccc(NC(=S)NNC(=O)c2ccccc2)cc1,-2,10,-2,-41,0,-2
CC1CN(C(=O)CCC(=O)NC2CCCCC2)c2ccccc2S1 (stereo unspecified),-18,7,-2,5,-2,-1
COc1cnc(SC)nc1Nc1ccc(C#N)cc1,18,10,18,11,-3,9.1*
O=C1N(O)C2(C=CCCC2)/C(=N\O)C12CCCCC2 (stereo unspecified),-9,5,-7,-8,1,10*
COc1cc(C(=O)OCc2cccc(S(=O)(=O)N3CCOCC3)c2)ccc1OCC(C)C,9,-2,-4,.,.,.
CNc1ccccc1C(=O)OCC(=O)N1CCN(c2ccc(OC)cc2)CC1,-8,21,-5,14,-4,-2
NC(=O)C1CCN(C(=O)Cc2ccc(-c3ccccc3)cc2)CC1,-21,12,3,-4,9.7*,-1
Cc1cnc(NC(=O)C2COc3ccccc3O2)s1 (stereo unspecified),-43,-120,-81,71*,1,0
SMILES,Mdm2 MdmX PPI,697 NFkB inh,Jurkat NFkB inh,aSyn UTR inh,IMP-1 inhibitor,VIM-2 inhibitor
Cc1c(C)c2ccc(OCC(=O)NCCN3CCOCC3)c(C)c2oc1=O,-17,-14,4,6,0,11*
CCOC(=O)c1cnc(SC)nc1Oc1cccc(NS(=O)(=O)c2ccc(C)cc2)c1,13,3,8,33,-3,-1
CCc1nccn1C(=O)c1cnn2c(C(F)F)cc(-c3ccccc3)nc12,3,-8,-3,25,-2,2
O=C(O)c1ccc(S(=O)(=O)N(Cc2ccccc2)C2CCCCC2)cc1,-38,-3,-18,16,-3,-3
O=[N+]([O-])c1cccc(-c2nnc(-c3ccccc3F)o2)c1,-37,-84,-95,-162,-3,-1
O=C(Nc1ccc(CN2CCOCC2)cc1)c1cc2ccccn2n1,29,-90,-70,72*,-4,-5
Cc1ccc(C(=O)N2CCC3(CC2)Oc2ccc(Cl)cc2C(=O)C32CC(c3cccnc3)=NO2)s1 (stereo unspecified),15,12,0,23,.,.
c1cncc(-c2ccc3ncnc(NCc4cccs4)c3c2)c1,17,1,-8,.,.,.
CN(CC(=O)Nc1cccc(F)c1)C(=O)/C=C/c1ccc2ccccc2n1,23,-13,4,7,0,0
CCNCCNC(=O)c1c(O)c2cccc3c2n(c1=O)CCC3,2,1,-1,-4,-2,8.5*
FC(F)(F)c1nnc(-c2ccccc2)nc1Oc1ccc(Cl)cc1Cl,32,2,-17,4,-3,-2
Cc1cccc(/C=C2\Sc3ccc(C(=O)NCC4CCCO4)cc3N(C)C2=O)c1 (stereo unspecified),3,-22,2,-16,-4,-1
O=C(N/N=C/C(Br)=C/c1ccccc1)c1ccc([N+](=O)[O-])cc1,8,-11,21,-35,42*,0
CCOC(=O)c1ccc(NC(=O)c2nc(S(=O)(=O)Cc3ccccc3)ncc2Cl)cc1,49,-45,4,?,-1,-2
Cn1c(C(=O)NCCCN2CCN(c3ccccc3F)CC2)cc2c(=O)[nH]c3ccccc3c21,37,21,-1,19,-6,11*
Oc1ccc(N=Nc2ccc3c(c2)OCCO3)c(O)c1,-76,-128,-30,62*,-5,-5
O=c1c2ccccc2oc2ccc(NCCCn3ccnc3)cc12,-91,-161,-97,-1,-3,11*
N#Cc1c(-c2ccco2)cc(-c2ccc(F)cc2)nc1N,24,0,1,-19,-2,0
Clc1ccc2c(N/N=C/c3cccnc3)ccnc2c1,5,-2,-38,-81,1,11*
COc1cc(OC)c(OC)cc1/C=N/NC(=O)c1cc(-c2cccn2C)n[nH]1,-5,11,17,7,-3,-3
Cc1cc(OCC(=O)NCc2ccccn2)c2c(C)c(C)c(=O)oc2c1,23,13,-12,-1,0,9.0*
